Experimental data from ChEMBL document CHEMBL4813940, “Design, synthesis and biological evaluation of novel benzoxaborole derivatives as potent PDE4 inhibitors for topical treatment of atopic dermatitis” (Eur J Med Chem, 2021).

Legend:
[1] = test system: Mus musculus; assay: Antiinflammatory activity against PMA-induced ICR mouse ear oedema model assessed as reduction in ear swelling at 1 mg/ear topically administered and measured after 4 hrs; format: functional
Summary of the method: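 Male ICR mice, 8 weeks old. The sample was applied topically to the right ear at 1.0 mg/ear in ethanol before PMA. After 4 h the mice were killed by cervical dislocation and both ears were measured with a micrometer. Oedema was the thickness difference between the ears; inhibition was the percent reduction versus the model group.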

[2] = target: T1, 3',5'-cyclic-AMP phosphodiesterase 4B (Homo sapiens, UniProt Q07343); assay: Inhibition of PDE4B (unknown origin) assessed as hydrolysis of [3H]-cAMP into [3H]-AMP incubated for 30 mins by scintillation of proximity assay
[3] = target: T1, 3',5'-cyclic-AMP phosphodiesterase 4B; assay: Inhibition of PDE4B (unknown origin) assessed as hydrolysis of [3H]-cGMP into [3H]-GMP incubated for 30 mins by scintillation of proximity assay; conditions: in the assay text read “[3H]-cAMP into [3H]-AMP” for “[3H]-cGMP into [3H]-GMP”
Summary of the method: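 Scintillation proximity assay of [3H]-cAMP or [3H]-cGMP hydrolysis to [3H]-AMP or [3H]-GMP. Enzyme was diluted to 1–2 nM in 50 mM Tris pH 7.5, 8.3 mM MgCl2 and 1.7 mM EGTA. Reaction was started by adding enzyme, test solution and radiolabelled substrate, then incubated at 30 °C for 30 min and stopped with SPA beads. Run in duplicate.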

T1 sequence (Q07343 whole entry): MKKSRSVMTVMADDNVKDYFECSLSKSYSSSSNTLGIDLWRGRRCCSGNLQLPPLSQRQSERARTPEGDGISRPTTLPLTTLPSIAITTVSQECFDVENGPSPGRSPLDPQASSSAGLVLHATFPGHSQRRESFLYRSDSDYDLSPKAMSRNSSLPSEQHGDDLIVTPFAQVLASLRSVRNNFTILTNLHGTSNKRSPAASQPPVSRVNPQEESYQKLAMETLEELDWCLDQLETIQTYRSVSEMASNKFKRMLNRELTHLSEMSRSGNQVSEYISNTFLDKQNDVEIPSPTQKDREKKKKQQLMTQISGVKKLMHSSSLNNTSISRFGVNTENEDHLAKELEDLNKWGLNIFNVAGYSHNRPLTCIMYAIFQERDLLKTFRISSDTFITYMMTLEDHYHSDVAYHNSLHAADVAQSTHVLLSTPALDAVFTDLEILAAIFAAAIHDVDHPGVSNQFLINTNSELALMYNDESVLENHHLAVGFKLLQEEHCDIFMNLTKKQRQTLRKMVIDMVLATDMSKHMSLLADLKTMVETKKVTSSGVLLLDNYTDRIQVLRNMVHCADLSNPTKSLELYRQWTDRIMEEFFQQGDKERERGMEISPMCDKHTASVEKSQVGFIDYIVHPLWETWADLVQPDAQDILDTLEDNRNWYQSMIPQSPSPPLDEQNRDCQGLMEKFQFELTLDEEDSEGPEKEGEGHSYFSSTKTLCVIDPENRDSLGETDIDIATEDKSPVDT

| IC50 [2] | IC50 [3] | SMILES | inhibition (INH) [1] |
| --- | --- | --- | --- |
| 17.3 nM | – | CCOC(=O)c1cccc2nc(Oc3ccc4c(c3)COB4O)ccc12 | 57.69% |
| 3.57 nM | – | CC(=O)c1ccc2nc(Oc3ccc4c(c3)COB4O)ccc2c1 | 34.09% |
| – | 25.5 nM | N#Cc1ccc2cc(Oc3ccc4c(c3)COB4O)ccc2c1 | – |
| – | 10.8 nM | COC(=O)c1ccc2nc(Oc3ccc4c(c3)COB4O)ccc2c1 | 54.72% |
